# Legend:
# [1] = biological target: T1, Corticotropin-releasing factor receptor 1 (Homo sapiens, UniProt P34998); assay: Inhibition of [125I][Tyr0]-sauvagine binding to human Corticotropin releasing factor receptor 1 expressed in mouse fibroblast Ltk- cells; assay type: cell-based
# T1 sequence (P34998 whole entry): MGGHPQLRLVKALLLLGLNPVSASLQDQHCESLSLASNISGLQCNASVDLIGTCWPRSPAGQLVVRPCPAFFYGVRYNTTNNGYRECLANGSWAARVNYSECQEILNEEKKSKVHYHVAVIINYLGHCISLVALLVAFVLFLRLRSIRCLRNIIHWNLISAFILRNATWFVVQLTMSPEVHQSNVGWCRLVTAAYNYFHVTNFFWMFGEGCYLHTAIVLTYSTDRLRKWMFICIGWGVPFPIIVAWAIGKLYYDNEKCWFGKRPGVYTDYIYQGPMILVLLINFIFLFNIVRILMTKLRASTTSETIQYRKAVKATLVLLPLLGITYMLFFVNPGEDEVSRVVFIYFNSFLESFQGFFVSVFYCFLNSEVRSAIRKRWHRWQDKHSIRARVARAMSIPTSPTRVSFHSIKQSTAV
# [2] = biological target: Corticotropin releasing factor receptor (Rattus norvegicus, UniProt P47866+P35353); assay: Inhibition of corticotropin releasing factor stimulated cAMP production in rat pituitary assay; assay type: functional, tissue-based, Pituitary gland
# [3] = biological target: T2, Corticotropin-releasing factor receptor 2 (Homo sapiens, UniProt Q13324); assay: Binding affinity for human Corticotropin releasing factor receptor 2
# T2 sequence (Q13324 whole entry): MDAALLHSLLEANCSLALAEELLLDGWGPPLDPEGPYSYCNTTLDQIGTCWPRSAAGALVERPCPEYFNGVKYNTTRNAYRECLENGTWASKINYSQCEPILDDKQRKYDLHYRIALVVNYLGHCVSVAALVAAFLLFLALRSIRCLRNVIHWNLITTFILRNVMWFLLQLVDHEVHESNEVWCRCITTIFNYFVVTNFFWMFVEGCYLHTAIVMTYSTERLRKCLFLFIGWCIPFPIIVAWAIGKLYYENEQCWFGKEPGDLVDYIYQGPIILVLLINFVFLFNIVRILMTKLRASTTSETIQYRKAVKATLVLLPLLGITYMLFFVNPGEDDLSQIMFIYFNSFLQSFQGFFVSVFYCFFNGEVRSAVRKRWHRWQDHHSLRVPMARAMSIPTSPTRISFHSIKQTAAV
# [4] = Time to attain peak plasma concentration upon oral administration of 2 mg/kg to rats; assay type: ADME, organism-based; parameters: dose 2 mg/kg, route oral; details: rat
# Procedure, shortened: (§1)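 Male Sprague-Dawley rats were dosed at 1 mg/kg iv via the tail vein and at 2 mg/kg by oral gavage, n = 3 per time point. The dosing solution was in purified water at 2 mL/kg. Terminal plasma was sampled at set times (composite design), acetonitrile-precipitated and analysed by LC-MS/MS (LLOQ 5 ng/mL). Parameters came from noncompartmental analysis.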
# [5] = Volume of distribution in rats upon intravenous administration of 1 mg/kg; assay type: ADME, organism-based; parameters: dose 1 mg/kg, route intravenous; details: rat, in vivo, read-out: V; procedure, shortened: as §1
# [6] = Area under concentration time curve upon oral administration of 2 mg/kg to rats; assay type: ADME, organism-based; parameters: dose 2 mg/kg, route oral; details: rat, in vivo; procedure, shortened: as §1
# [7] = Plasma half life in rats upon intravenous administration of 1 mg/kg; assay type: ADME, organism-based; parameters: dose 1 mg/kg, route intravenous; details: rat; procedure, shortened: as §1
# [8] = Ratio of compound concentration in brain to that of plasma of rats upon intravenous administration of 1 mg/kg; assay type: ADME, organism-based; parameters: dose 1 mg/kg, route intravenous; details: rat
# Procedure, shortened: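 Male Sprague-Dawley rats, 3 per time point, received 1 mg/kg iv by tail vein at 2 mL/kg in filtered purified water. Terminal blood and brain were taken at set times for composite sampling. Plasma was acetonitrile-precipitated and half-brains were homogenized in 50:50 acetonitrile/water, then measured by LC-MS/MS (LLOQ 5 ng/mL plasma, 0.5 ng/g brain). Ratio = brain AUC / plasma AUC, noncompartmental.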
# [9] = Peak plasma concentration upon oral administration of 2 mg/kg to rats; assay type: ADME, organism-based; parameters: dose 2 mg/kg, route oral; details: rat; procedure, shortened: as §1
# [10] = Clearance of compound in rats upon intravenous administration of 1 mg/kg; assay type: ADME, organism-based; parameters: dose 1 mg/kg, route intravenous; details: rat, in vivo; procedure, shortened: as §1
# [11] = Bioavailability upon 2 mg/kg oral administration to rats; assay type: ADME, organism-based; details: rat, in vivo; procedure, shortened: as §1
Structure (SMILES),Ki [1] [nM],also measured
CCCN(c1nc(-c2ccc(Cl)cc2OC)n(C)n1)C(C1CC1)C1CC1,28,–
CCCN(c1nc(-c2ccc(Cl)cc2Cl)n(C)n1)C(C1CC1)C1CC1,9.2,IC50 [2]: 90 nM; Ki [3]: > 10000 nM
CCCC(c1ccccc1)N(CCC)c1nc(-c2ccc(OC)cc2C)n(C)n1 (configuration not stated),61,–
CCC(c1ccccc1)N(CC)c1nc(-c2ccc(Cl)cc2OC)n(C)n1 (configuration not stated),150,–
CCCCC(CC)N(CC1CC1)c1nc(-c2ccc(Cl)cc2OC)n(C)n1 (configuration not stated),440,–
CCCCC(CC)N(CCOC)c1nc(-c2ccc(Cl)cc2OC)n(C)n1 (configuration not stated),280,–
CCCN(c1nc(-c2ccc(Cl)cc2OC)n(C)n1)C(C(C)C)C(C)C,910,–
CCCN(c1nc(-c2ccc(Cl)cc2OC)n(C)n1)C(CC)c1ccc(C(F)(F)F)cc1 (configuration not stated),12,–
CCCCC(c1ccc(F)cc1)N(CCC)c1nc(-c2ccc(OC)cc2OC)n(C)n1 (configuration not stated),24,–
CCCC(c1ccccc1)N(CCC)c1nc(-c2ccc(OC)cc2OC)n(C)n1 (configuration not stated),120,–
CCCN(CCC)c1nc(-c2ccc(Cl)cc2OC)n(C)n1,> 10000,–
CCCC(c1ccccc1)N(CCC)c1nc(-c2cc(OC)c(OC)cc2Cl)n(C)n1 (configuration not stated),84,–
CCCN(c1nc(-c2ccc(Cl)cc2OC)n(C)n1)[C@H](CC)c1ccc(C(F)(F)F)cc1,428,–
CCCC[C@H](c1ccc(F)cc1)N(CCC)c1nc(-c2ccc(Cl)cc2OC)n(C)n1,46,–
CCC[C@H](c1ccccc1)N(CCC)c1nc(-c2ccc(OC)cc2C)n(C)n1,380,–
CCCC[C@@H](c1ccccc1)N(CCC)c1nc(-c2ccc(OC)cc2C)n(C)n1.Cl,5.7,IC50 [2]: 92 nM
CCCN(c1nc(-c2ccc(Cl)cc2OC)n(C)n1)[C@@H](CC)c1ccc(C(F)(F)F)cc1.Cl,5.2,IC50 [2]: 120 nM

Structure (SMILES),Ki [1] [nM],also measured
CCC[C@@H](c1ccccc1)N(CCC)c1nc(-c2ccc(OC)cc2C)n(C)n1.Cl,9,IC50 [2]: 120 nM
CCCC[C@@H](c1ccc(F)cc1)N(CCC)c1nc(-c2ccc(Cl)cc2OC)n(C)n1.Cl,2.7,IC50 [2]: 49 nM
CCCC[C@H](c1ccccc1)N(CCC)c1nc(-c2ccc(OC)cc2C)n(C)n1,350,–
CCCC[C@@H](c1ccccc1)N(CCC)c1nc(-c2ccc(Cl)cc2OC)n(C)n1.Cl,4,IC50 [2]: 56 nM
CCCN(c1nc(-c2ccc(OC)cc2C)n(C)n1)[C@@H](CC)c1ccc(C(F)(F)F)cc1.Cl,–,IC50 [2]: 270 nM
CCC[C@@H](c1ccccc1)N(CCC)c1nc(-c2ccc(Cl)cc2OC)n(C)n1.Cl,6.3,IC50 [2]: 91 nM
CCC[C@@H](c1ccccc1)N(CCC)c1nc(-c2ccc(OC)cc2OC)n(C)n1.Cl,22,IC50 [2]: 240 nM
CCC[C@@H](c1ccccc1)N(CCC)c1nc(-c2cc(OC)c(OC)cc2Cl)n(C)n1.Cl,16.3,IC50 [2]: 240 nM
CCCN(c1nc(-c2ccc(Cl)cc2Cl)nn1C)C(C1CC1)C1CC1,> 10000,–
CCCC(c1ccccc1)N(CCC)c1nc(-c2ccc(Cl)cc2OC)n(C)n1 (configuration not stated),14,–
CCCCC(c1ccc(F)cc1)N(CCC)c1nc(-c2ccc(Cl)cc2OC)n(C)n1 (configuration not stated),7.3,Tmax [4]: 0.5 h; Vd [5]: 7.8 L/kg; AUC [6]: 1010 ng·h/mL; half-life [7]: 3.3 h; Ratio [8]: 20%; Cmax [9]: 290 ng/mL; clearance [10]: 27.7 mL/min/kg; bioavailability [11]: 84%
CCCCC(CC)N(CCC)c1nc(-c2ccc(Cl)cc2OC)n(C)n1 (configuration not stated),46,–
CCCN(c1nc(-c2ccc(Cl)cc2OC)n(C)n1)C(C)CC (configuration not stated),690,–
CCCCC(c1ccccc1)N(CCC)c1nc(-c2ccc(OC)cc2C)n(C)n1 (configuration not stated),6.9,–
CCCN(CCC)c1nc(-c2ccc(Cl)cc2Cl)n(C)n1,3400,–
CCCN(c1nc(-c2ccc(Cl)cc2OC)n(C)n1)C(CC)c1ccccc1 (configuration not stated),26,–
CCCN(CC1CC1)c1nc(C)nc(Nc2c(Cl)cc(Cl)cc2Cl)c1Cl,2,–

# Reference: ChEMBL document CHEMBL1142705, “Rational design, synthesis, and structure-activity relationships of aryltriazoles as novel corticotropin-releasing factor-1 receptor antagonists” (J Med Chem, 2005)
